Columns and labels:
Large T antigen = biological target: T1, Large T antigen (JC polyomavirus, UniProt P03072); assay: Inhibition of helicase activity of JC polyomavirus LTAg (E264 to D628 residues) expressed in Escherichia coli using Cy5/BHQ3 dsDNA pre-incubated for 20 mins and measured after 120 to 180 mins by fluorescence based assay
T1 sequence (P03072 whole entry): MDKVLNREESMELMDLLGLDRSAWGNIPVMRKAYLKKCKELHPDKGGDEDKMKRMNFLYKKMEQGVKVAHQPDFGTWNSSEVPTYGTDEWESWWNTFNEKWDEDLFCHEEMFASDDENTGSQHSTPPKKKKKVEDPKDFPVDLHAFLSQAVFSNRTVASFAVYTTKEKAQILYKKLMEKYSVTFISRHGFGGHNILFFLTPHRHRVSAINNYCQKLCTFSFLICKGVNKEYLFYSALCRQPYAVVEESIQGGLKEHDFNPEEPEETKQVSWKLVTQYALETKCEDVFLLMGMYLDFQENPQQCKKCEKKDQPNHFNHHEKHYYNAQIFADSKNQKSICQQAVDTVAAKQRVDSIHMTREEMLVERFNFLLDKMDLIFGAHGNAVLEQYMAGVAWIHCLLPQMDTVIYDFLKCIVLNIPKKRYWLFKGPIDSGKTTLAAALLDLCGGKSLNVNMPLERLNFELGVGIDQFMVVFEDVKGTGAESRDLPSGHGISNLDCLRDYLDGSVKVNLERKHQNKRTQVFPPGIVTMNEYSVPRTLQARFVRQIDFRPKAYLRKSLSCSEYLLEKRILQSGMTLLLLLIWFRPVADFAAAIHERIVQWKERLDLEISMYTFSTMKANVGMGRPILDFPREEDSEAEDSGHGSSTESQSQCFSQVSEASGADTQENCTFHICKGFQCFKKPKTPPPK

[1] = Inhibition of helicase activity of BK polyomavirus LTAg (E265 to D629 residues) expressed in Escherichia coli using Cy5/BHQ3 dsDNA pre-incubated for 20 mins and measured after 120 to 180 mins by fluorescence based assay; set-up: species or system Betapolyomavirus hominis
JC polyomavirus = assay: Antiviral activity against JC polyomavirus infected in […] G144 […] cells assessed as reduction in late viral protein and viral capsid protein VP1 incubated for 72 hrs by branched DNA assay; assay type: functional, organism-based
Method in brief: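 G144 […] cells plated on poly-ornithine (0.005%)/laminin (10 µg/ml)-coated flasks, infected with MAD4 JCV at MOI = 1 TCID₅₀ for 24 hr, then replated at 5,000 cells/well in differentiation medium. Compounds added in DMSO (0.5% final) for 72 hr. Lysates denatured with NaOH at 52°C for 30 min; VP1 DNA measured by bDNA capture probes. EC50 from four-parameter curve fit.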

[2] = Cytotoxicity against […] G144 […] cells; assay type: cell-based

Row | Compound | IC50 (Large T antigen) | IC50 [1] | EC50 (JC polyomavirus) | CC50 [2]
1 | COc1cccc(OC)c1-c1nn2cnnc2s1 | > 80 µM | > 80 µM |  | 
2 | COc1ccccc1-c1nc2cc(N)ncc2s1 | 4.3 µM | 8.7 µM |  | 
3 | c1cc2c(c(-c3nn4cnnc4s3)c1)OCCC2 | 15.5 µM | 24 µM |  | 
4 | c1ccc(-c2nc3ccncc3s2)c(OCCC2CCOCC2)c1 | 9.6 µM | 11 µM | 7.7 µM | > 50 µM
5 | c1ccc(Oc2ccccc2-c2nc3ccncc3s2)cc1 | 10.5 µM | 10.2 µM | 36 µM | > 50 µM
6 | c1ccc(-c2nn3cnnc3s2)c(OCCC2CCOCC2)c1 | 5.8 µM | 8.4 µM | 15 µM | > 50 µM
7 | c1cc2c(c(-c3nn4cnnc4s3)c1)OCC2 | 13.5 µM | 21 µM | > 16 µM | > 50 µM
8 | CC(=O)Nc1ccc(Oc2ncccc2-c2nc3ccncc3s2)cc1 | 0.6 µM |  | 40 µM | > 50 µM
9 | Oc1ccccc1-c1nn2cnnc2s1 | > 80 µM | > 80 µM |  | 
10 | COc1ccccc1-c1nn2cnnc2s1 | 19.4 µM | 29 µM | > 60 µM | > 80 µM
11 | COc1ccc(-c2nn3cnnc3s2)c(OC)c1 | 18 µM | 24 µM |  | 
12 | CN(C)c1ccccc1-c1nn2cnnc2s1 | > 80 µM | > 80 µM |  | 
13 | c1cc2c(c(-c3nc4ccncc4s3)c1)OCC2 | 8.7 µM | 15 µM | 0.26 µM | > 50 µM
14 | c1ccc(-c2nn3cnnc3s2)c(OCC2CCOCC2)c1 | 6.3 µM | 17 µM |  | 
15 | CCOc1ccccc1-c1nc2ccncc2s1 | 9.1 µM | 8 µM | 7.4 µM | > 50 µM
16 | c1ccc(Oc2ccccc2-c2nn3cnnc3s2)cc1 | 4.9 µM | 3.7 µM | 34 µM | > 50 µM
17 | c1ccc(Oc2ncccc2-c2nc3ccncc3s2)cc1 | 1.4 µM | 1.3 µM | 3.8 µM | > 50 µM
18 | c1ccc(Oc2ccncc2-c2nn3cnnc3s2)cc1 | 5.5 µM | 7.3 µM |  | 

Row | Compound | IC50 (Large T antigen) | IC50 [1] | EC50 (JC polyomavirus) | CC50 [2]
19 | CC(=O)Nc1ccc(Oc2ccccc2-c2nc3ccncc3s2)cc1 | 0.9 µM | 1.6 µM | 48 µM | > 50 µM
20 | c1ccc(-c2nn3cnnc3s2)c(OCCN2CCOCC2)c1 | 52 µM | 73 µM |  | 
21 | COc1ccccc1-c1nc2ccncc2s1 | 5 µM | 10.7 µM | 1.5 µM | > 50 µM
22 | Cc1ccccc1-c1nn2cnnc2s1 | > 80 µM | > 80 µM |  | 
23 | N#CCCCOc1ccccc1-c1nn2cnnc2s1 | 25 µM | 42 µM |  | 
24 | COCCOc1ccccc1-c1nn2cnnc2s1 | 28.5 µM | 63 µM |  | 
25 | CCOc1ccccc1-c1nn2cnnc2s1 | 18 µM |  | 44 µM | > 65 µM
26 | COc1ccccc1Cc1nn2cnnc2s1 | > 80 µM | > 80 µM |  | 
27 | COc1cccc(-c2nn3cnnc3s2)c1OC | 62 µM | > 80 µM |  | 
28 | Nc1ccccc1-c1nn2cnnc2s1 | > 80 µM | > 80 µM |  | 
29 | c1ccc(Oc2ncccc2-c2nn3cnnc3s2)cc1 | 8.8 µM | 11 µM | 76 µM | > 50 µM
30 | CNc1cc2nc(-c3ccccc3OC)sc2cn1 | > 80 µM | > 80 µM |  | 
31 | CCOc1ccccc1-c1nc2cnccc2s1 | > 80 µM | > 80 µM |  | 
32 | c1ccc(Oc2ncncc2-c2nn3cnnc3s2)cc1 | > 80 µM | > 80 µM |  | 
33 | COc1ccccc1-c1nc2ccnc(N)c2s1 | > 80 µM | > 80 µM |  | 
34 | c1ccc(C2CC2)c(-c2nn3cnnc3s2)c1 | > 80 µM | > 80 µM |  | 
35 | Oc1ccccc1-c1nc2ccncc2s1 | 37 µM | 53 µM |  | 
